As a reminder, the IC50 is the concentration needed to halve the response being measured. High values mean lower potency, low ones higher potency.

The species named for one assay is Danio rerio. In words: Anti-angiogenic activity in zebrafish-guided angiogenesis model assessed as reduction in inter-segmental blood vessels measured at 72 hpf by fluorescence microscopy. The format is functional. The procedure, abridged: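 Tg(fli-1:EGFP) zebrafish embryos, dechorionated at 24 hpf, 20 per group, kept in embryo water containing compound at 28.5 °C for a further 48 h. All compounds screened first at 50 μM; active ones titrated for minimum effective dose. At 72 hpf embryos anesthetized in 0.016% tricaine and intersegmental vessels imaged by fluorescence microscopy. SU5416 positive control.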

The test system of assay [1] is HCT-116. In words: Antiproliferative activity against human HCT116 cells incubated for 72 hrs by MTT assay. The class given is functional, cell-based. As to conditions: HCT-116, 72 h. The procedure, abridged: (§1)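 5×10³ cells per well preincubated 12 h at 37 °C, 5% CO₂. Medium replaced with fresh medium containing compound at various concentrations, DMSO ≤0.1%, for 72 h at 37 °C. MTT 0.5 mg/mL final added for 2 h; formazan dissolved in DMSO, A570 read; viability expressed relative to untreated cells.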

For the next assay, the system named is MDA-MB-231. In words: Antiproliferative activity against human MDA-MB-231 cells incubated for 72 hrs by MTT assay. The format is functional, cell-based. Particulars: MDA-MB-231, 72 h. Summed up: as §1
A further assay deals with HepG2. The experiment in a line: Antiproliferative activity against human HepG2 cells incubated for 72 hrs by MTT assay. The format is functional, cell-based. Particulars: HepG2, 72 h. The procedure, abridged: as §1
A further assay deals with MKN-45. The experiment in a line: Antiproliferative activity against human MKN45 cells incubated for 72 hrs by MTT assay. The class given is functional, cell-based. As to conditions: MKN-45, 72 h. The procedure, abridged: as §1
Another assay relates to A549. The experiment in a line: Antiproliferative activity against human A549 cells incubated for 72 hrs by MTT assay. The class given is functional, cell-based. As to conditions: A549, 72 h. Summed up:
as §1
On the technique in general: Formazan colour is commonly taken as a measure of viable cells.

For assay [2], the system named is HCT-116. The experiment in a line: Induction of apoptosis in human HCT116 cells assessed as late apoptotic cells level at 1 uM incubated for 48 hrs by Annexin V-FITC and propidium iodide staining based flow cytometry. The format is functional. Summed up: (§2)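 HCT116 seeded 2 × 10⁵ cells/well, adhered overnight, then exposed to compound for 48 h. Annexin V-FITC/PI double staining, read by flow cytometry. Early apoptotic cells counted as Annexin V+/PI− (lower right quadrant), late apoptotic as Annexin V+/PI+ (upper right). Culture at 37 °C, 5% CO₂, medium with 10% FBS and penicillin/streptomycin, DMSO ≤0.1%.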
A general note: In flow cytometry, cells or beads pass a laser one at a time.

Assay [3] has as its system HCT-116. In words: Induction of apoptosis in human HCT116 cells assessed as early apoptotic cells level at 1 uM incubated for 48 hrs by Annexin V-FITC and propidium iodide staining based flow cytometry. The format is functional. Summed up:
as §2

Turning to `COc1ccc(CCc2ccc([N+](=O)[O-])cc2)cc1OC`, in the assay filed under Danio rerio, the MED is more than 50 µM. In addition, the 50% inhibitory concentration (IC50) is 5.97 µM in the assay with HCT-116 [1]; more than 25 µM with MDA-MB-231; 1.6 µM in the assay with HepG2; 13.7 µM in the assay on MKN-45; more than 25 µM in the assay with A549.

Consider `COc1cc(CCc2ccc(Br)cc2)cc(OC)c1O`, for which the MED in the assay listed under Danio rerio lay in the range of 2.5 to 5 µM. In addition, the 50% inhibitory concentration (IC50) in the assay on HCT-116 [1] is 15.8 µM; with MDA-MB-231, more than 25 µM; in the assay on HepG2 it was 8.49 µM; with MKN-45, 1.49 µM; in the assay on A549, more than 25 µM.

`COc1cc(CCc2ccccn2)cc(OC)c1O`: the MED in the assay listed under Danio rerio was 25 to 50 µM. Further, the 50% inhibitory concentration (IC50) with HCT-116 [1] is 3.06 µM; with MDA-MB-231, more than 25 µM; with HepG2, 4.84 µM; in the assay on MKN-45, 0.66 µM; in the assay on A549, more than 25 µM.

On to `COc1ccc(CCc2ccc(OC)c(OC)c2)cc1O`, for which the MED in the assay filed under Danio rerio is 40 to 50 µM. Further, the IC50 in the assay on HCT-116 [1] was 5.26 µM; with MDA-MB-231, 0.081 µM; with HepG2, 4.05 µM; in the assay with MKN-45, more than 25 µM; with A549 it was 4.79 µM.

For the compound `CC(C)=CCC[C@]1(C)C=Cc2c(O)c3c(c(CC=C(C)C)c2O1)O[C@]12C(=C[C@@H]4C[C@H]1C(C)(C)O[C@@]2(C/C=C(/C)C(=O)O)C4=O)C3=O` [GAMBOGIC ACID], the IC50 in the assay on HCT-116 [1] was 3.11 µM; in the assay with MDA-MB-231, 1.33 µM; in the assay with HepG2 it was 2.36 µM; in the assay with MKN-45, 4.27 µM; in the assay with A549 it was 1.47 µM. Besides, the figures for the Activity with HCT-116 [2] and in the assay on HCT-116 [3] were 31.8% and 33%, respectively.

Take `COc1cc(CCc2ccc(Cl)c(Cl)c2)cc(OC)c1O`: the MED in the assay filed under Danio rerio was 20 to 25 µM. For the same compound, the IC50 worked out at 1.86 µM with HCT-116 [1]; 2.52 µM in the assay on MDA-MB-231; 16.1 µM in the assay with HepG2; 20.6 µM in the assay with MKN-45; 13.4 µM with A549.

On to `COc1ccc(CCc2ccccc2)cc1OC`, for which, in the assay filed under Danio rerio, the MED was more than 50 µM. Also, the IC50 in the assay with HCT-116 [1] is 2.56 µM; in the assay on MDA-MB-231, more than 25 µM; in the assay on HepG2, 2.08 µM; in the assay with MKN-45, 21.9 µM; in the assay on A549 it was more than 25 µM.

On to `COc1cc(CCc2ccccc2F)cc(OC)c1O`, for which the MED in the assay filed under Danio rerio is 10 to 15 µM. In addition, the concentration for half-maximal inhibition (IC50) was 0.88 µM in the assay with HCT-116 [1]; 9.22 µM in the assay on MDA-MB-231; 1.03 µM in the assay with HepG2; more than 25 µM with MKN-45; more than 25 µM in the assay with A549.

Take `COc1cc(CCc2ccncc2)cc(OC)c1O`: the MED in the assay filed under Danio rerio is more than 50 µM. The IC50 in the assay with HCT-116 [1] was 3.74 µM; in the assay with MDA-MB-231 it was 6.3 µM; in the assay on HepG2, 2.17 µM; in the assay with MKN-45, 3.81 µM; in the assay with A549 it was more than 25 µM.

In the case of `COc1cc(CCc2cccc(F)c2)cc(OC)c1O`, the MED in the assay filed under Danio rerio is 15 to 20 µM. The IC50 is 7.57 µM in the assay on HCT-116 [1]; more than 25 µM in the assay on MDA-MB-231; 12.4 µM with HepG2; 2.97 µM with MKN-45; 2.24 µM in the assay on A549.

As to `COc1cc(CCc2cccc(Cl)c2Cl)cc(OC)c1O`, the MED in the assay filed under Danio rerio lay within 5 to 10 µM. Also, the IC50 in the assay with HCT-116 [1] was 8.78 µM; in the assay with MDA-MB-231 it was 6.87 µM; in the assay with HepG2, 4.77 µM; in the assay with MKN-45 it was 0.011 µM; in the assay on A549 it was 3.99 µM.

`COc1cc(CCc2ccc(F)cc2)cc(OC)c1O`: the MED in the assay listed under Danio rerio was more than 50 µM. Further, the 50% inhibitory concentration (IC50) in the assay on HCT-116 [1] was 1.19 µM; in the assay with MDA-MB-231, more than 25 µM; with HepG2 it was 5.47 µM; with MKN-45, 10.7 µM; in the assay on A549, 4.15 µM.

Regarding `COc1ccc(CCc2ccc(F)cc2)cc1OC`, the MED in the assay listed under Danio rerio was more than 50 µM. For the same compound, the IC50 in the assay on HCT-116 [1] was 7.89 µM; in the assay on MDA-MB-231, 0.92 µM; with HepG2, more than 25 µM; with MKN-45, 3.98 µM; in the assay with A549, more than 25 µM.

For the compound `COc1ccc(CCc2ccccc2Cl)cc1OC`, the MED in the assay listed under Danio rerio lay within 20 to 25 µM. In addition, the half-inhibitory concentration (IC50) with HCT-116 [1] was 6.16 µM; in the assay on MDA-MB-231 it was more than 25 µM; with HepG2, 4.93 µM; in the assay on MKN-45, 2.04 µM; in the assay on A549, more than 25 µM.

`COc1ccc(CCc2ccccn2)cc1OC`: the MED in the assay filed under Danio rerio was more than 50 µM. Also, the IC50 is 0.93 µM with HCT-116 [1]; 10.5 µM in the assay on MDA-MB-231; 13.8 µM in the assay with HepG2; 11.1 µM with MKN-45; more than 25 µM in the assay on A549.

Turning to `COc1cc(CCc2ccc(OC)c(OC)c2)ccc1O`, in the assay listed under Danio rerio, the MED was more than 50 µM. Besides, the IC50 in the assay on HCT-116 [1] stood at 2.69 µM; in the assay on MDA-MB-231, 1.64 µM; with HepG2, 2.27 µM; in the assay on MKN-45, 2.06 µM; with A549, 3.64 µM.

`COc1cc(CCc2cc(OC)c(O)c(OC)c2)ccc1O` [MOSCATILIN]: the MED in the assay listed under Danio rerio is 2.5 to 5 µM. Moreover, the concentration for half-maximal inhibition (IC50) in the assay on HCT-116 [1] came to 2.29 µM; in the assay on MDA-MB-231, 0.082 µM; with HepG2 it was 3.76 µM; in the assay on MKN-45 it was 3.51 µM; with A549 it was 2.1 µM.

Take `Cc1cc(C)c(/C=C2\C(=O)Nc3ccccc32)[nH]1` [SEMAXANIB]: in the assay listed under Danio rerio, the MED was 1.25 to 2.5 µM.

`COc1cc(CCc2ccccc2)cc(OC)c1O`: the MED in the assay filed under Danio rerio is 20 to 25 µM. For the same compound, the IC50 was 0.53 µM in the assay on HCT-116 [1]; more than 25 µM with MDA-MB-231; 7.83 µM with HepG2; 1.04 µM in the assay with MKN-45; 10.9 µM in the assay on A549.

On to `COc1ccccc1CCc1cc(OC)c(O)c(OC)c1`, for which the MED in the assay listed under Danio rerio was in the range of 1.25 to 2.5 µM. Also, the IC50 in the assay on HCT-116 [1] is 14.5 µM; in the assay with MDA-MB-231 it was more than 25 µM; in the assay on HepG2, 2.48 µM; in the assay with MKN-45 it was 2.48 µM; in the assay with A549, 1.74 µM.

Consider `COc1cc(CCc2ccc(Cl)cc2Cl)cc(OC)c1O`, for which, in the assay filed under Danio rerio, the MED was 5 to 10 µM. Moreover, the half-inhibitory concentration (IC50) was 2.98 µM with HCT-116 [1]; more than 25 µM in the assay with MDA-MB-231; 6.74 µM in the assay with HepG2; 4.46 µM in the assay with MKN-45; 3.84 µM in the assay with A549.

`COc1cc(CCc2ccc(Cl)cc2)cc(OC)c1O`: the MED in the assay filed under Danio rerio is more than 50 µM. Further, the IC50 in the assay on HCT-116 [1] is 0.33 µM; in the assay on MDA-MB-231, more than 25 µM; in the assay with HepG2, 8.78 µM; with MKN-45 it was 0.74 µM; in the assay with A549, 22.9 µM.

In the case of `COc1ccc(CCc2ccc(Cl)cc2)cc1OC`, the MED in the assay listed under Danio rerio was more than 50 µM. Further, the IC50 with HCT-116 [1] was 0.52 µM; in the assay on MDA-MB-231, 1.25 µM; in the assay with HepG2, 0.74 µM; in the assay on MKN-45, 1.52 µM; in the assay with A549, more than 25 µM.

As to `COc1cc(CCc2ccc([N+](=O)[O-])cc2)cc(OC)c1O`, the half-maximal inhibitory concentration (IC50) in the assay on HCT-116 [1] was 3.16 µM; in the assay on MDA-MB-231 it was 8.05 µM; in the assay on HepG2, 11 µM; in the assay with MKN-45, 15.4 µM; with A549, 9.13 µM.

(Values after ChEMBL document CHEMBL4390700, “Design, synthesis and antitumour and anti-angiogenesis evaluation of 22 moscatilin derivatives” (Bioorg Med Chem, 2019).)
